Assay results from different studies.
APC: Adenomatous polyposis coli protein (APC, Homo sapiens, UniProt P25054)
Ephx2: Bifunctional epoxide hydrolase 2 (Ephx2, Mus musculus, UniProt P34914)
AMY1A: Alpha-amylase 1A (AMY1A, Homo sapiens, UniProt P0DUB6)
EGFR: Epidermal growth factor receptor (EGFR, Homo sapiens, UniProt P00533)

| target | observed | action | method | IC50 [µM] | SMILES |
| --- | --- | --- | --- | --- | --- |
| APC | ligand displacement | – | FP | 38.9 | COc1cc(C(=O)N[C@@H](CCC(=O)O)C(=O)N[C@@H](Cc2ccc3ccccc3c2)C(=O)N[C@@H](CC(C)C)C(=O)NC2CC2c2ccccc2)ccn1 (stereo partly drawn) |
| Ephx2 | enzyme activity | inhibitor | fluorescence | 0.0877 | O=C(Nc1ccc(-c2ccc3ncccc3c2)cc1)C1CCN(S(=O)(=O)c2ccccc2Cl)CC1 |
| AMY1A | enzyme activity | inhibitor | – | 5.3 | Oc1ccc([C@@H]2c3c(O)cc(O)cc3[C@@H]3c4c(cc(O)c5c4[C@@H]2[C@H](c2ccc(O)cc2)[C@H]5c2cc(O)cc4c2[C@@H](c2cc(O)cc(O)c2)[C@H](c2ccc(O)cc2)O4)O[C@H]3c2ccc(O)cc2)cc1 |
| Ephx2 | enzyme activity | inhibitor | fluorescence | 0.0382 | O=C(Nc1ccc(-c2ccc3cccnc3c2)cc1)C1CCN(S(=O)(=O)c2ccccc2Cl)CC1 |
| APC | ligand displacement | – | FP | 77.6 | CC(C)C[C@H](NC(=O)[C@H](Cc1ccc2ccccc2c1)NC(=O)[C@H](CCC(=O)O)NC(=O)c1ccccc1)C(=O)NC1CC1c1ccccc1 (stereo partly drawn) |
| AMY1A | enzyme activity | inhibitor | – | 33.7 | Oc1ccc([C@@H]2c3c(O)cc(O)cc3[C@@H]3c4c(cc(O)cc4[C@H]2[C@@H]2c4cc(O)cc5c4[C@@H](c4cc(O)cc(O)c4[C@H]2c2ccc(O)cc2)[C@H](c2ccc(O)cc2)O5)O[C@H]3c2ccc(O)cc2)cc1 |
| Ephx2 | enzyme activity | inhibitor | fluorescence | 0.182 | O=C(Nc1ccc(-c2ccc3ccccc3n2)cc1)C1CCN(S(=O)(=O)c2ccccc2Cl)CC1 |
| EGFR | enzyme activity | inhibitor | ADP detection | 0.0405 | Cc1ncc(CN2CCN(Cc3ccccn3)CC2)c2cc(C(=O)c3ccc4c(c3)OCCO4)oc12 |
| EGFR | enzyme activity | inhibitor | ATP luminescence | 0.307 | Cc1c(Cc2ccccc2)c(=O)oc2c(C)c(OCC(=O)NN=Cc3ccccc3)ccc12 |
| APC | ligand displacement | – | FP | 72.4 | CC(C)C[C@H](NC(=O)[C@H](Cc1ccc2ccccc2c1)NC(=O)[C@H](CCC(=O)O)NC(=O)c1ccncc1)C(=O)NC1CC1c1ccccc1 (stereo partly drawn) |
| Epidermal growth factor receptor (EGFR, Homo sapiens, UniProt P00533, C797S/L858R/T790M) | enzyme activity | inhibitor | ADP detection | 0.00577 | Cc1ccc2c(-c3cc4c(CN5CCN(Cc6ccccn6)CC5)cnc(C)c4o3)cc(=O)oc2c1 |
| APC | ligand displacement | – | FP | 81.3 | CC(C)C[C@H](NC(=O)[C@H](Cc1ccc2ccccc2c1)NC(=O)[C@H](CCC(=O)O)NC(=O)C1N=CN=N1)C(=O)NC1CC1c1ccccc1 (stereo partly drawn) |
| EGFR | enzyme activity | inhibitor | ADP detection | 0.0129 | Cc1ncc(CN2CCc3ccccc3C2)c2cc(C(=O)c3ccc4c(c3)OCCO4)oc12 |
| APC | ligand displacement | – | FP | 21.9 | CC(C)C[C@H](NC(=O)[C@H](Cc1ccc2ccccc2c1)NC(=O)[C@H](CCC(=O)O)NC(=O)C1CCCCC1)C(=O)NC1CC1c1ccccc1 (stereo partly drawn) |
| Palmitoyl-protein thioesterase 1 (Homo sapiens, UniProt P50897) | enzyme activity | inhibitor | – | > 125 | COc1ccc2nc3cc(Cl)ccc3c(Nc3cc(CN4CCCC4)c(O)c(CN4CCCC4)c3)c2n1 |
